In ChEMBL document CHEMBL4152243, “Design, synthesis and biological activities of 2,3-dihydroquinazolin-4(1H)-one derivatives as TRPM2 inhibitors” (Eur J Med Chem, 2018):
Calls of active or inactive are those of the source. The calls are words filed in the database; no cut-off is given here.

Columns and labels:
Format in all cases: cell-based
[1] = target: T1, Transient receptor potential cation channel subfamily M member 8 (Homo sapiens, UniProt Q7Z2W7); experiment: Inhibition of human TRPM8 expressed in HEK293 cells assessed as reduction in H2O2-induced intracellular calcium flux after 30 mins by Fluo4-AM dye based fluorescence assay
Target sequence in this assay (Q7Z2W7 whole entry): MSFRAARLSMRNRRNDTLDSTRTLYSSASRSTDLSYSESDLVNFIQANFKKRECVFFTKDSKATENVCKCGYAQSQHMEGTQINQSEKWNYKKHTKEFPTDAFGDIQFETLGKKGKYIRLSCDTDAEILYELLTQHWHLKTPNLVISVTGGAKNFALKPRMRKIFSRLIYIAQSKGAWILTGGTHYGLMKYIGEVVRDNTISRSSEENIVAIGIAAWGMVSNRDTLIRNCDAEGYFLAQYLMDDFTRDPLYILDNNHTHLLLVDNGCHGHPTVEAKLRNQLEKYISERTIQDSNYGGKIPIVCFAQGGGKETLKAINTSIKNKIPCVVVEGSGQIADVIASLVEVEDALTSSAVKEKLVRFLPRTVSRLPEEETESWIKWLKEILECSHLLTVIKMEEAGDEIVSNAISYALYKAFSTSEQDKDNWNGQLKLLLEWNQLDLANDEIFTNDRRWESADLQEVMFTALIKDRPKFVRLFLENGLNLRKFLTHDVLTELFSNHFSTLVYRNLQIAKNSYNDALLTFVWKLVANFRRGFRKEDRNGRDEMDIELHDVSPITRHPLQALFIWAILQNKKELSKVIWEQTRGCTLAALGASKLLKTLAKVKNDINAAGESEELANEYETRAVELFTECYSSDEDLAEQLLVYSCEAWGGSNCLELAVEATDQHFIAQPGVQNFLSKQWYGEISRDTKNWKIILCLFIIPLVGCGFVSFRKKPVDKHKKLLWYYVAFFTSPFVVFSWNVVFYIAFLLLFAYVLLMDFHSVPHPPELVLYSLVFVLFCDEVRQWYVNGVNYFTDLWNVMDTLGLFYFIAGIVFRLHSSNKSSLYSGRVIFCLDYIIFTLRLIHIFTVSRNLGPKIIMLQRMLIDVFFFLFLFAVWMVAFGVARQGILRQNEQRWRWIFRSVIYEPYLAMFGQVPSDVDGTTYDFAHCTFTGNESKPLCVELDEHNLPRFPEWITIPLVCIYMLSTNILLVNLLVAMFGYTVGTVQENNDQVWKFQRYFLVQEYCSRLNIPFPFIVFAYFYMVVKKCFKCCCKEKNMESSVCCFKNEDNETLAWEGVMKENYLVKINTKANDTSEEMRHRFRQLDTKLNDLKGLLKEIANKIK

[2] = target: T2, Transient receptor potential cation channel subfamily M member 2 (Homo sapiens, UniProt O94759); experiment: Inhibition of human TRPM2 expressed in HEK293 cells assessed as reduction in ADPR-induced channel currents at 30 uM treated extracellularly after 60 secs by whole cell patch clamp electrophysiology method relative to control
Summary of the method: (§1)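 Tetracycline-inducible HEK293 stably expressing human TRPM2 (1 µg/mL tetracycline), whole-cell patch clamp at room temperature. ECS (mM): 145 NaCl, 5.6 KCl, 2 MgCl2, 1.2 CaCl2, 10 HEPES, pH 7.2. ICS contained 500 µM ADPR (pH 7.3). Compound was added to ECS. Held at 0 mV with 500 ms ramps from -100 to 100 mV every 5 s. IC50 came from concentration–response curves; mean ± SEM from at least five cells.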

[3] = target: T2, Transient receptor potential cation channel subfamily M member 2; experiment: Inhibition of human TRPM2 expressed in HEK293 cells assessed as reduction in ADPR-induced channel currents treated extracellularly after 60 secs by whole cell patch clamp electrophysiology method; summary of the method: as §1
[4] = target: T2, Transient receptor potential cation channel subfamily M member 2; experiment: Inhibition of human TRPM2 expressed in HEK293 cells assessed as reduction in ADPR-induced channel currents at 3 uM treated extracellularly after 60 secs by whole cell patch clamp electrophysiology method relative to control; summary of the method: as §1
[5] = test system: Transient receptor potential cation channel subfamily M member 2 (Homo sapiens), O94759 [D964A]; experiment: Inhibition of human TRPM2 D964A mutant expressed in HEK293 cells assessed as reduction in ADPR-induced channel currents at 30 uM treated extracellularly after 50 to 200 secs by whole cell patch clamp electrophysiology method relative to control
[6] = test system: Transient receptor potential cation channel subfamily M member 2 (Homo sapiens), O94759 [H995A]; experiment: Inhibition of human TRPM2 H995A mutant expressed in HEK293 cells assessed as reduction in ADPR-induced channel currents at 30 uM treated extracellularly after 50 to 200 secs by whole cell patch clamp electrophysiology method
[7] = target: T2, Transient receptor potential cation channel subfamily M member 2; experiment: Inhibition of human TRPM2 expressed in HEK293 cells assessed as reduction in H2O2-induced intracellular calcium flux at 30 uM after 30 mins by Fluo3-AM dye based fluorescence imaging assay
[8] = target: T1, Transient receptor potential cation channel subfamily M member 8; experiment: Inhibition of human TRPM8 expressed in HEK293 cells assessed as reduction in menthol-induced channel currents at 30 uM treated extracellularly after 60 secs by whole cell patch clamp electrophysiology method relative to control
Summary of the method: (§2)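 HEK293 were transiently transfected with human TRPM8 (pcDNA4/TO) plus GFP using Lipofectamine 2000 and recorded 24–48 h later by whole-cell patch clamp. TRPM8 was activated by 1 mM menthol in ECS. Compound at 30 µM was placed in ECS or ICS, with 0.1 mM 2-APB as reference inhibitor. Mean peak currents reported as mean ± SEM, n = 5.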
Target sequence in this assay (Q7Z2W7 whole entry, looked up): as the sequence (Q7Z2W7 whole entry) above

[9] = target: T1, Transient receptor potential cation channel subfamily M member 8; experiment: Inhibition of human TRPM8 expressed in HEK293 cells assessed as reduction in menthol-induced channel currents at 30 uM treated intracellularly via pipette after 60 secs by whole cell patch clamp electrophysiology method; summary of the method: as §2
Target sequence in this assay (Q7Z2W7 whole entry, looked up): as the sequence (Q7Z2W7 whole entry) above

[10] = target: T2, Transient receptor potential cation channel subfamily M member 2; experiment: Inhibition of human TRPM2 expressed in HEK293 cells assessed as reduction in ADPR-induced channel currents at 30 to 1000 uM treated intracellularly after 60 secs by whole cell patch clamp electrophysiology method
Summary of the method: (§3)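 Human TRPM2 in tetracycline-inducible HEK293, recorded by whole-cell patch clamp at room temperature. Compound at 30 µM or 1 mM was added to the pipette ICS together with 500 µM ADPR; the ICS (mM) was 147 NaCl, 1 EGTA, 1 MgCl2, 24 HEPES, pH 7.3. Ramps ran from -100 to 100 mV every 5 s from a 0 mV hold, with leak subtraction from the first three ramps.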

[11] = target: T2, Transient receptor potential cation channel subfamily M member 2; experiment: Inhibition of human TRPM2 expressed in HEK293 cells assessed as reduction in ADPR-induced channel currents at 30 to 1000 uM treated simultaneously after 60 secs by whole cell patch clamp electrophysiology method; summary of the method: as §3

Chain of Transient receptor potential cation channel subfamily M member 2 (Homo sapiens), O94759 [H995A] (O94759 whole entry H995A): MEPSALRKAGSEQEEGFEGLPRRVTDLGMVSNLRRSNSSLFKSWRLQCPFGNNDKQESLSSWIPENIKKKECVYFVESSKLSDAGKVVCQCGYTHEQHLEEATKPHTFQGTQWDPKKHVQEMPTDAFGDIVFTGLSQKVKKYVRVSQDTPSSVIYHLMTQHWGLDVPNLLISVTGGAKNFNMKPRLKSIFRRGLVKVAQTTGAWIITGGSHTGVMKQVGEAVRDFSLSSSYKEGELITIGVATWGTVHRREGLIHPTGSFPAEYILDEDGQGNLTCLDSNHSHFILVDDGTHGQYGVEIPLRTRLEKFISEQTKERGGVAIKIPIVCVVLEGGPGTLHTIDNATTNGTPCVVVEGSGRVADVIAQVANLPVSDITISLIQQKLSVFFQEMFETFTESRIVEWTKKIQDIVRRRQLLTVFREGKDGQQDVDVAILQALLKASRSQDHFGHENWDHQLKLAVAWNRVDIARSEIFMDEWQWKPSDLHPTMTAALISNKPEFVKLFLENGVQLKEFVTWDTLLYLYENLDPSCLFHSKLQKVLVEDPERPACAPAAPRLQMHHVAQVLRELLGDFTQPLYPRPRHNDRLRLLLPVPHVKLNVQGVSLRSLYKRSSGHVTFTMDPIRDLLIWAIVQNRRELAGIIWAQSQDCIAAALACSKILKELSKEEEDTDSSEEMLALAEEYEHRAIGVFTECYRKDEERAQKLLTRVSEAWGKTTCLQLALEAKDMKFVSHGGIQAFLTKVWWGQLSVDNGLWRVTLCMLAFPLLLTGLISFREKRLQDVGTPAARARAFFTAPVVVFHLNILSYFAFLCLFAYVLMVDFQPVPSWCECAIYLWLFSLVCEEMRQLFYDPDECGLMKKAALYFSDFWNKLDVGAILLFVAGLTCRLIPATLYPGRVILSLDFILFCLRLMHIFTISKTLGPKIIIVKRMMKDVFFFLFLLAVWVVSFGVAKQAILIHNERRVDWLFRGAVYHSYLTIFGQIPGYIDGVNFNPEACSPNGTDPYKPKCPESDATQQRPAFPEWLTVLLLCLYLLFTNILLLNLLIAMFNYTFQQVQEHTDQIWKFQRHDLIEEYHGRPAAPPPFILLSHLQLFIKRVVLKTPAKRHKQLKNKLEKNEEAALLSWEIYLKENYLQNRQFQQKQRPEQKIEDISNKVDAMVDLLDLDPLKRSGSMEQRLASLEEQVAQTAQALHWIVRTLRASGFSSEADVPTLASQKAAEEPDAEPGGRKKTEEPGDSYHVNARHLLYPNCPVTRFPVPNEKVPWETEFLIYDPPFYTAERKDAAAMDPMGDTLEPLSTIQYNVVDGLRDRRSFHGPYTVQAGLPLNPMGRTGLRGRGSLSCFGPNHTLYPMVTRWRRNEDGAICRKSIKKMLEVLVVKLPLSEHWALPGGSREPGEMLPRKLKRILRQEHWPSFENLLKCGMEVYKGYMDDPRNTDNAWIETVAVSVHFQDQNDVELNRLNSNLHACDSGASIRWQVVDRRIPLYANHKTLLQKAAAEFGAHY
T2 sequence (O94759 whole entry): as the sequence (O94759 whole entry H995A) above, with A995H counted along it
Chain of Transient receptor potential cation channel subfamily M member 2 (Homo sapiens), O94759 [D964A] (O94759 whole entry D964A): as the sequence (O94759 whole entry H995A) above, with D964A, A995H counted along it

SMILES | inhibition [2] | inhibition [7] | further results
CCCCCc1ccc(/C=C/C(=O)Nc2ccccc2C(=O)O)cc1 | 89.1% | – | IC50 [1]: 3.9 µM; IC50 [3]: 0.32 µM; inhibition [4]: 75.9%
Nc1ncnc2c1ncn2[C@@H]1O[C@H](COP(=O)(O)O)[C@@H](O)[C@H]1O | – | – | inhibition [5]: Active; inhibition [6]: inactive; inhibition [3]: Dose-dependent effect
O=c1[nH]c(SCc2ccncc2)nc2ccccc12 | – | Active | –
Cc1cc(F)cc2c1NC(c1c[nH]nc1-c1ccccc1)NC2=O (stereo not given) | 42.7% | – | –
Cc1cccc2c1NC(c1c[nH]nc1-c1ccccc1)NC2=O (stereo not given) | 39.2% | – | –
Cc1cc(Cl)cc2c1N[C@@H](c1c[nH]nc1-c1ccccc1)NC2=O | Active | – | –
O=C1NC(c2c[nH]nc2-c2ccccc2)Nc2cccc(Cl)c21 (stereo not given) | – | Active | –
COc1cc(Br)cc2c1NC(c1c[nH]nc1-c1ccccc1)NC2=O (stereo not given) | 50.4% | – | –
Cc1cc(Cl)cc2c1NC(c1c[nH]nc1-c1ccc(Br)cc1)NC2=O (stereo not given) | 51% | – | –
O=C1NC(c2c[nH]nc2-c2ccccc2)Nc2c(Cl)cc(Cl)cc21 (stereo not given) | – | Active | –
Cc1cc(Cl)cc2c1NC(c1c[nH]nc1-c1ccccc1)NC2=O (stereo not given) | 90.2% | – | inhibition [8]: 27%; IC50 [3]: 5.1 µM; inhibition [4]: 46.4%; inhibition [9]: Active
Cc1cc(Cl)cc2c1NC(c1cn[nH]c1)NC2=O (stereo not given) | 16.9% | – | –
Cc1cccc2c1C(=O)NC(c1c[nH]nc1-c1ccccc1)N2 (stereo not given) | – | Active | –
Cc1cc(Cl)cc2c1NC(c1c[nH]nc1-c1ccc([N+](=O)[O-])cc1)NC2=O (stereo not given) | 90.4% | – | inhibition [4]: 43.4%
O=C1NC(c2c[nH]nc2-c2ccccc2)Nc2ccccc21 (stereo not given) | 55 to 68.1% | Active | inhibition [10]: inactive; inhibition [11]: inactive; inhibition [5]: 40 to 50%; inhibition [6]: 4%
O=C1NC(c2cc(-c3ccccc3)c[nH]2)Nc2ccccc21 (stereo not given) | – | Active | –
Cc1cc(Cl)cc2c1NC(c1c[nH]nc1-c1cccc3ccccc13)NC2=O (stereo not given) | 90.2% | – | inhibition [8]: inactive; IC50 [3]: 4 µM; inhibition [4]: 50.9%; inhibition [9]: inactive
O=C1NC(c2c[nH]nc2-c2ccc(Cl)cc2)Nc2ccccc21 (stereo not given) | – | Active | –
Cc1cc(Br)c2c(c1)C(=O)NC(c1c[nH]nc1-c1ccccc1)N2 (stereo not given) | – | Active | –
Cc1cc(Cl)cc2c1NC(c1c[nH]nc1-c1ccc(Cl)cc1)NC2=O (stereo not given) | 10.3% | – | –
O=C1NC(c2c[nH]nc2-c2ccccc2)Nc2c(I)cc(Cl)cc21 (stereo not given) | 89.4% | – | inhibition [4]: 39.6%
Cc1cc(Cl)cc2c1NC(c1c[nH]nc1-c1ccccc1Br)NC2=O (stereo not given) | 17.9% | – | –
O=C1NC(c2c[nH]nc2-c2ccccc2)Nc2cc(Br)ccc21 (stereo not given) | – | Active | –
Cc1cc(C)c2nc(-c3c[nH]nc3-c3ccccc3)[nH]c(=O)c2c1 | – | Active | –

SMILES | inhibition [2] | inhibition [7] | further results
Cc1cc(I)cc2c1NC(c1c[nH]nc1-c1ccccc1)NC2=O (stereo not given) | – | Active | –
O=c1[nH]c(-c2c[nH]nc2-c2ccccc2)nc2ccc(Cl)cc12 | – | Active | –
Cc1cc(Br)cc2c1NC(c1c[nH]nc1-c1cccc3ccccc13)NC2=O (stereo not given) | – | – | inhibition [8]: inactive; inhibition [6]: inactive; IC50 [3]: 3.7 µM; inhibition [4]: 48.7%; inhibition [9]: inactive
O=c1[nH]c(-c2c[nH]nc2-c2ccccc2)nc2ccccc12 | 28.7% | – | –
Cc1cccc2c(=O)[nH]c(-c3c[nH]nc3-c3ccccc3)nc12 | 21.2% | – | –
Cc1cc(Br)cc2c1NC(c1c[nH]nc1-c1ccccc1)NC2=O (stereo not given) | 92.8% | – | inhibition [8]: 19%; IC50 [3]: 4.6 µM; inhibition [4]: 50.1%; inhibition [9]: Active
Cc1cc(Cl)cc2c(=O)[nH]c(-c3c[nH]nc3-c3ccccc3)nc12 | – | Active | –
O=C1NC(c2c[nH]nc2-c2cccc3ccccc23)Nc2c(I)cc(Cl)cc21 (stereo not given) | – | – | inhibition [4]: 19.9%
O=C1NC(c2c[nH]nc2-c2ccccc2)Nc2c(Br)cc(F)cc21 (stereo not given) | – | Active | –
O=C1NC(c2c[nH]nc2-c2ccccc2)Nc2ccc(F)cc21 (stereo not given) | 34.8% | – | –
O=C1NC(c2c[nH]nc2-c2ccccc2)Nc2c1cccc2[N+](=O)[O-] (stereo not given) | – | Active | –
Cc1cc(C)c2c(c1)C(=O)NC(c1c[nH]nc1-c1ccccc1)N2 (stereo not given) | 60.5% | – | –
Cc1cc(Cl)cc2c1N[C@H](c1c[nH]nc1-c1ccccc1)NC2=O | Active | – | –
Cc1cc(Cl)cc2c1NC(c1c[nH]nc1-c1ccc(-c3ccccc3)cc1)NC2=O (stereo not given) | 17% | – | –
O=C1NC(c2c[nH]nc2-c2ccccc2)Nc2ccc(Cl)cc21 (stereo not given) | 27.9% | – | –
O=C1NC(c2c[nH]nc2-c2ccc([N+](=O)[O-])cc2)Nc2c(I)cc(Cl)cc21 (stereo not given) | – | – | inhibition [4]: 34.9%
Cc1cc(Br)cc2c1NC(c1c[nH]nc1-c1ccc([N+](=O)[O-])cc1)NC2=O (stereo not given) | – | – | inhibition [4]: 42.1%
O=C1NC(c2c[nH]nc2-c2ccccc2)Nc2c(Br)cc(Br)cc21 (stereo not given) | – | Active | –
O=c1[nH]c(-c2c[nH]nc2-c2ccccc2)nc2ncccc12 | – | Active | –
O=C1NC(c2c[nH]nc2-c2ccccc2)Nc2c(Br)cccc21 (stereo not given) | – | Active | –
O=C1NC(c2c[nH]nc2-c2ccccc2)Nc2c(I)cc(I)cc21 (stereo not given) | – | Active | –
O=C1NC(c2c[nH]nc2-c2ccccc2)Nc2c(F)cc(F)cc21 (stereo not given) | 37.2% | – | –
O=C1NC(c2cncn2Cc2ccc(Cl)cc2)Nc2ccccc21 (stereo not given) | – | Active | –
